procasp7 counter: procaspase-7 activators, primary screen, counter-screen for procaspase-3 activator project, biochemical, absorbance, HTS, human; Caspase-7 (Homo sapiens), P55210; 0.093% of 330,000 active; recombinant procaspase-7, Ac-DEVD-pNA absorbance 405 nm; D23A/D198A/D206A triple mutant, cannot self-cleave; scale: DMSO 0, 5 µM enzyme 100; activation, % at 8.5 µM;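 active means percent activation above the screen-wide mean plus 3 SD, cut at about 25% in these data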
Target sequence (P55210 whole entry D23A/D198A/D206A): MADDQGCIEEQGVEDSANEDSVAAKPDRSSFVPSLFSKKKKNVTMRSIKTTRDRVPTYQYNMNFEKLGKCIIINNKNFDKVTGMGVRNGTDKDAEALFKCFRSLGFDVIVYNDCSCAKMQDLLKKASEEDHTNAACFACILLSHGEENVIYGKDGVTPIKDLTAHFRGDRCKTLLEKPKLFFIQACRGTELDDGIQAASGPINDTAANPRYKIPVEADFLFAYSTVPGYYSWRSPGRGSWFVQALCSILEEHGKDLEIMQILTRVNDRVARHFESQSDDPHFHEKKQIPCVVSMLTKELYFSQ
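signal = Epi-absorbance of released pNA at 405 nm, two timepoints | assay system = Uncleavable procaspase-7 mutant enzyme | reagent = Ac-DEVD-pNA substrate, 400 µM as added | times = 1 h enzyme–compound preincubation and 2 h substrate reaction, both 25 °C | benchmarks = low DMSO alone, high DMSO plus 5 µM PC-7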
CHT inh: inhibitors of human choline transporter CHT. CHT-expressing cells, membrane potential dye, choline response; active compounds read low. B-score at 10 µM. AID 488975, 2010. 0.86% of 310,000 active;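 active means B-score over 3 SD under the library average, and starting fluorescence ratio not unusually high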;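 further: choline stimulus applied at its EC90 after an EC20 pre-addition; B-score computed on integrated fluorescence ratio after choline addition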
proCasp3 act: activators of human procaspase-3 D3A mutant, primary screen, biochemical, absorbance, PC-3 D3A mutant, single concentration; Caspase-3 (Homo sapiens), P42574; recombinant procaspase-3 D3A, Ac-DEVD-pNA absorbance 405 nm; activation, % at 8.5 µM; 0.11% of 330,000 active; AID 463141, 2010;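 active means activation above the mean of all tested compounds plus 3 SD, cut at about 21% in these data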
Target sequence (P42574 whole entry D9A/D28A/D175A): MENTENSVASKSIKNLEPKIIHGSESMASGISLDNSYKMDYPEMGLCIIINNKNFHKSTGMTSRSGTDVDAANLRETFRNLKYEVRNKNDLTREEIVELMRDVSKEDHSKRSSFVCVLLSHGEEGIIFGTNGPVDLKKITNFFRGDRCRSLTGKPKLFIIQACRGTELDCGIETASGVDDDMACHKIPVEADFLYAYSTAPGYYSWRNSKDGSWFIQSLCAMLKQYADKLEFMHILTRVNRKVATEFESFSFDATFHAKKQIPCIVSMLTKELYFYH
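material = Procaspase-3 D3A mutant | probe or stimulus = Ac-DEVD-pNA | compound = single dose, 8.5 µM nominal compound, 0.8% DMSO | timing = 1 h preincubation, 2 h reaction | measured by = 405 nm absorbance of p-nitroaniline, reads at 0 and 120 min | benchmarks = DMSO-only low control, 5 µM PC-3 D3A high control | repeats = singlicate, each compound tested once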
CHT PAM: CHT positive allosteric modulators, primary screen, cell-based, membrane potential dye, choline EC20 | High affinity choline transporter 1 (Homo sapiens), Q9GZV3 | CHT-expressing cells; active compounds read high; LV-AA mutant CHT in HEK293 cells | B-score at 10 µM | 0.49% of 310,000 active | AID 488977, 2010;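 active means initial fluorescence not abnormally high and integrated response B-score, plate-corrected, over 3 SD above library mean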
CHT inh conf: CHT inhibitors, confirmation, cell-based, membrane potential dye, duplicate; CHT-expressing cells, choline membrane potential dye; LV-to-AA substituted CHT, HEK293 cells; 70% of 2,400 active; shares compounds with CHT inh; CHT activity remaining % of control (active compounds read low), % at 10 µM;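 active means choline transporter activity left, mean of duplicates at 10 µM, below buffer-only control mean minus 3 SD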;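 further: depolarization triggered by choline at its EC90 following an EC20 pre-addition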
HEK293 MPD ctr: membrane potential effects in parental HEK293, counter-screen for CHT inhibitor project, cell-based, membrane potential dye | shares compounds with CHT inh | choline response; active = decrease or increase beyond buffer ±3SD | membrane potential ratio readout (active if shifted either direction beyond buffer ±3SD; no single direction) at 10 µM | 4% of 2,400 active | AID 493222, 2011;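 further: parental cells lack the transporter so any hit is non-specific; ratio is peak minus trough fluorescence over baseline after EC90 choline challenge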
Hits are given with their value. The list is not random: actives were taken first. Their share in the collection is about 1.3%.

CCOC(=O)c1ccc2c(c1)[n+](CC)c(C)n2-c1ccccc1 was read as procasp7 counter inactive, CHT inh inactive, proCasp3 act inactive and CHT PAM inactive.
O=C(NC1CCCCC1)C(c1ccc2ncccc2c1)N(Cc1ccc2c(c1)OCO2)C(=O)c1ccc2c(c1)OCCO2 (stereo not given) was read as procasp7 counter inactive, CHT inh -14, proCasp3 act inactive, CHT PAM inactive, CHT inh conf 30% and HEK293 MPD ctr inactive.
COc1ccc(-c2cc(C(=O)NCCCN3CCOCC3)c3cc(C(C)C)ccc3n2)cc1 was read as procasp7 counter inactive, CHT inh -7.4, proCasp3 act inactive, CHT PAM inactive, CHT inh conf 50% and HEK293 MPD ctr inactive.
`CC(C)c1nc2oc3c(N(C)CCO)ncnc3c2c2c1CCC2` gave procasp7 counter inactive, CHT inh -5.7, proCasp3 act inactive, CHT PAM inactive, CHT inh conf inactive and HEK293 MPD ctr inactive.
Screening CCn1cc(C(=O)NCCCN2CCCC(C)C2)c(=O)c2cc(S(=O)(=O)N(C)C3CCCCC3)ccc21 (stereo not given) returned procasp7 counter inactive, CHT inh -7.5, proCasp3 act inactive, CHT PAM inactive, CHT inh conf 25% and HEK293 MPD ctr 2.7.
Cc1cccc(NC(=O)C(CCC(N)=O)NC(=O)OCc2ccccc2)c1 (stereo not given) was read as procasp7 counter inactive, CHT inh inactive, proCasp3 act inactive and CHT PAM inactive.
COc1ccc(NC(=O)CSc2nc(C)cs2)c([N+](=O)[O-])c1 was read as procasp7 counter inactive and proCasp3 act inactive.
`COC(=O)c1cc(S(=O)(=O)Nc2cccc(C)c2C)cn1C` gave procasp7 counter inactive, CHT inh inactive, proCasp3 act inactive and CHT PAM inactive.
Cc1cccc(CNC(=O)Cn2ccc3cc(S(=O)(=O)N4CCCC4)ccc32)c1 was read as procasp7 counter inactive, CHT inh inactive, proCasp3 act inactive and CHT PAM inactive.
`O=C1C(Cl)=C(NS(=O)(=O)c2ccc([N+](=O)[O-])cc2)C(=O)c2ccccc21` gave procasp7 counter inactive, CHT inh -5.8, proCasp3 act inactive, CHT PAM inactive, CHT inh conf 49% and HEK293 MPD ctr 2.3.
For Cc1ccc(CSc2nnc(C)c(=O)[nH]2)cc1 the results were procasp7 counter inactive, CHT inh -7.9, proCasp3 act inactive, CHT PAM inactive, CHT inh conf inactive and HEK293 MPD ctr inactive.
Screening Clc1ccc(N2CCN(/N=C/c3cccnc3)CC2)cc1 returned procasp7 counter inactive, CHT inh inactive, proCasp3 act inactive and CHT PAM inactive.
`O=C(N/N=C/c1cccc(Oc2ccccc2)c1)c1cccc(O)c1` gave CHT inh -5.3, CHT PAM inactive, CHT inh conf 67% and HEK293 MPD ctr inactive.
`COc1ccc(NS(=O)(=O)c2cccc(C(=O)NCC(c3ccco3)N3CCCCC3)c2)cc1` (stereo not given) gave procasp7 counter inactive, CHT inh -11, proCasp3 act inactive, CHT PAM inactive, CHT inh conf 0.3% and HEK293 MPD ctr inactive.
CCOC(=O)N1CCC(NC(=O)c2cc3c(=O)n(C)c4ccccc4c3n2C)CC1 was read as procasp7 counter inactive, CHT inh inactive, proCasp3 act inactive and CHT PAM inactive.
For O=C(COC(=O)c1ccccc1Oc1ccccc1)NCc1ccco1 the results were procasp7 counter inactive, CHT inh -5.4, proCasp3 act inactive, CHT PAM inactive, CHT inh conf inactive and HEK293 MPD ctr inactive.
O=C(COc1ccccc1)Nc1c(C(=O)N2CCC(N3CCCCC3)CC2)oc2ccccc12 was read as procasp7 counter inactive, CHT inh -7.5, proCasp3 act inactive, CHT PAM inactive, CHT inh conf 37% and HEK293 MPD ctr 3.7.
CN(C)C(=O)C(OC(=O)c1ccc2ccccc2n1)c1ccccc1 (stereo not given) was read as procasp7 counter inactive, CHT inh inactive, proCasp3 act inactive and CHT PAM inactive.
For CN1CC(=O)N/C1=N\C(=O)Nc1ccc(O)cc1 the results were procasp7 counter inactive, CHT inh inactive, proCasp3 act inactive and CHT PAM inactive.
For Cn1c(NC(=O)CCC2CCCCC2)cc(=O)n(C)c1=O the results were procasp7 counter inactive, CHT inh -6.4, proCasp3 act inactive, CHT PAM inactive, CHT inh conf inactive and HEK293 MPD ctr inactive.
For O=C(c1ccc(CN2CCc3ccccc3C2)cc1)N1CCCCC1 the results were procasp7 counter inactive, CHT inh inactive, proCasp3 act inactive and CHT PAM inactive.
COc1ccc(NC(=O)COC(=O)CCC2CCCC2)c(OC)c1 was read as procasp7 counter inactive and proCasp3 act inactive.
Screening O=C1N/C(=N\S(=O)(=O)Cc2ccccc2)S/C1=C/c1cc([N+](=O)[O-])ccc1O returned procasp7 counter inactive, CHT inh inactive, proCasp3 act inactive and CHT PAM inactive.
Screening O=S(=O)(c1ccc2ccccc2c1)N1CCN=C1SCc1cccnc1 returned procasp7 counter inactive, CHT inh -5, proCasp3 act inactive, CHT PAM inactive, CHT inh conf inactive and HEK293 MPD ctr inactive.
`CC(C)c1nnc(NC(=O)c2nc(S(=O)(=O)Cc3ccccc3)ncc2Cl)s1` gave procasp7 counter inactive, CHT inh -7.7, proCasp3 act inactive, CHT PAM inactive, CHT inh conf 3.0% and HEK293 MPD ctr inactive.
CC(=O)Nc1ccc(C(=O)Nc2ccc(S(=O)(=O)NCC3CCCO3)cc2)cc1 (stereo not given) was read as procasp7 counter inactive, CHT inh inactive, proCasp3 act inactive and CHT PAM inactive.
For CN(CC(=O)Nc1ccc(Cl)c(Cl)c1)C(=O)C1CCC1 the results were procasp7 counter inactive and proCasp3 act inactive.
`COc1ccc(-c2c[n+]3c(n2-c2ccccc2)CCCCC3)cc1` gave procasp7 counter inactive, CHT inh inactive, proCasp3 act inactive and CHT PAM inactive.
For Cc1nc(SCC(=O)NC(=O)NCc2ccccc2)nc(C)c1C the results were procasp7 counter inactive, CHT inh -6.2, proCasp3 act inactive, CHT PAM inactive, CHT inh conf 69% and HEK293 MPD ctr inactive.
Screening CC(CC(=O)N(C)c1c(N)n(Cc2ccccc2)c(=O)[nH]c1=O)c1ccccc1 (stereo not given) returned procasp7 counter inactive, CHT inh inactive, proCasp3 act inactive and CHT PAM inactive.
